Reference: ChEMBL document CHEMBL1141397, “Pharmacophore-based design of sphingosine 1-phosphate-3 receptor antagonists that include a 3,4-dialkoxybenzophenone scaffold” (J Med Chem, 2007)

Tests used:
Assay type in all cases: functional, cell-based
[1] = target: T1, Sphingosine 1-phosphate receptor 3 (Homo sapiens, UniProt Q99500); experiment: Antagonist activity against human S1P3 receptor assessed as inhibition of S1P-induced intracellular calcium mobilization in CHO-K1 cells
Procedure, shortened: (§1)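 CHO-K1 cells stably transfected with the S1P1, S1P2 or S1P3 receptor, grown in Ham's F12K with G418 (200 µg/mL). Cells plated at 20 000/well in Ham's medium with 1% FBS for 24 h at 37 °C, washed, then held in Ham's medium for a further 24 h. Cells are washed with HBSS containing sulfinpyrazone (0.25 mmol/L) and loaded with Fura-2.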

[2] = target: Sphingosine 1-phosphate receptor 2 (Homo sapiens) (UniProt O95136); experiment: Antagonist activity against human S1P2 receptor assessed as inhibition of S1P-induced intracellular calcium mobilization in CHO-K1 cells at 10 uM; procedure, shortened: as §1
Sequence of Sphingosine 1-phosphate receptor 2 (Homo sapiens) (O95136 whole entry): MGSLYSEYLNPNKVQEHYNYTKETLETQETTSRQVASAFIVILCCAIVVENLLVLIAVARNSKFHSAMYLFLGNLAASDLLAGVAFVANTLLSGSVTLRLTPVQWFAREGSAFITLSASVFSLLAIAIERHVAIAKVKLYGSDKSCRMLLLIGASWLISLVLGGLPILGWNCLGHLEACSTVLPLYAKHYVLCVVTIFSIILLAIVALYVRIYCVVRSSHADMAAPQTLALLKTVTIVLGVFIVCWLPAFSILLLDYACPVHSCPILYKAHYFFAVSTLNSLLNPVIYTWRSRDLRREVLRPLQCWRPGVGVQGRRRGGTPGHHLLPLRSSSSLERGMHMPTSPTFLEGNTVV

[3] = target: T2, Sphingosine 1-phosphate receptor 1 (Homo sapiens, UniProt P21453); experiment: Activity at human S1P1 receptor assessed as inhibition of S1P-induced intracellular calcium mobilization in CHO-K1 cells at 10 uM; procedure, shortened: as §1
T2 sequence (P21453 whole entry): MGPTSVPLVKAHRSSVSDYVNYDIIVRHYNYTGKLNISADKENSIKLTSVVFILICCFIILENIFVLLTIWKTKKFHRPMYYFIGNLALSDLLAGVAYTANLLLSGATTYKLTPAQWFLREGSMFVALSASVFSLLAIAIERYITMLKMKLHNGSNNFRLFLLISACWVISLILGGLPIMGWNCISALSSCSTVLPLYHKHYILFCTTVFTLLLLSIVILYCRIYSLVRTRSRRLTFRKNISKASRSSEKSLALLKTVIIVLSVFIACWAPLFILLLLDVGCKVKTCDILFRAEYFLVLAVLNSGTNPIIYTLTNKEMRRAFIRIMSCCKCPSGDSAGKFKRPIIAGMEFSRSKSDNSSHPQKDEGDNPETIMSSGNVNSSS

[4] = target: T1, Sphingosine 1-phosphate receptor 3; experiment: Antagonist activity against human S1P3 receptor assessed as inhibition of S1P-induced intracellular calcium mobilization in CHO-K1 cells at 10 uM; procedure, shortened: as §1
[5] = target: T2, Sphingosine 1-phosphate receptor 1; experiment: Antagonist activity against human S1P1 receptor assessed as inhibition of S1P-induced intracellular calcium mobilization in CHO-K1 cells; procedure, shortened: as §1

T1 sequence (Q99500 whole entry): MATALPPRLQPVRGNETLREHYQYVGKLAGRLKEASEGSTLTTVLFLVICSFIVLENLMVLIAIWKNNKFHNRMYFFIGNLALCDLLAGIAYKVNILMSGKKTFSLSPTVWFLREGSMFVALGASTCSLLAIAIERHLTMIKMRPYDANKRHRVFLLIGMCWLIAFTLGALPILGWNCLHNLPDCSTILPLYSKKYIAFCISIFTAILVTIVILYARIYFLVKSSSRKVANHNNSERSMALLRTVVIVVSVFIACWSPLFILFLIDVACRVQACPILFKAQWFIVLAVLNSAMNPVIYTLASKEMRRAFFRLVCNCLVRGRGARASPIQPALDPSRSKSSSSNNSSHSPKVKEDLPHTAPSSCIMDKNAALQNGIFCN

IC50 [1] | inhibition [2] | inhibition [3] | other results | Structure (SMILES)
9.7 µM | – | – | – | CCCCCCCc1cccc(C2N[C@H](C(=O)O)CS2)c1 (some centres not stated)
– | -8.7% | 1% | inhibition [4]: 8.3% | CCCCCCCCCCCCCCCCOc1ccc(/C(=N\NS(=O)(=O)c2cccc(C(=O)O)c2)c2ccccc2)cc1OC
> 20 µM | – | – | – | CCCCCCCCCc1cccc(C2N[C@H](C(=O)O)CS2)c1 (some centres not stated)
13.2 µM | 14% | 32.9% | – | CCCCCCCCOc1ccc(/C(=N\NS(=O)(=O)c2cc(C(=O)O)cc(C(=O)O)c2)c2ccccc2)cc1OC
8.75 µM | – | – | – | CCCCCCCCCCCCCCCCOc1ccc(S(=O)(=O)O)cc1C(=O)O
– | 6.2% | 24.2% | inhibition [4]: 6.7% | CCCCOc1ccc(/C(=N/NS(=O)(=O)c2cc(C(=O)O)cc(C(=O)O)c2)c2ccccc2)cc1OC
– | -0.1% | 34.8% | HI [4]: 34.4% | CCCCCCCCCCCCCCCCOc1ccc(/C(=N/NS(=O)(=O)c2cccc(C(=O)O)c2)c2ccccc2)cc1OC
3.57 µM | 9.5% | – | IC50 [5]: 4.28 µM | CCCCCCCCCCCCCCCCOc1ccc(/C(=N\NS(=O)(=O)c2cc(C(=O)O)cc(C(=O)O)c2)c2ccccc2)cc1OC
15.7 µM | – | – | – | CCCCCCCCCCC1N[C@H](C(=O)O)CS1 (some centres not stated)
13 µM | – | – | – | CCCCCCCc1ccc(C2N[C@H](C(=O)O)CS2)cc1 (some centres not stated)
3.44 µM | 35.9% | – | IC50 [5]: 6.18 µM | CCCCCCCCCCCCCCCCOc1ccc(/C(=N/NS(=O)(=O)c2cc(C(=O)O)cc(C(=O)O)c2)N2CCCCC2)cc1OC
11.6 µM | – | – | – | CCCCCCCCCCCC1N[C@H](C(=O)O)CS1 (some centres not stated)
9.74 µM | 20.5% | 17.2% | – | CCCCCCCCCCCCCCCCOc1ccc(/C(=N/NS(=O)(=O)c2cc(C(=O)O)cc(C(=O)O)c2)c2ccccc2)cc1
4.6 µM | – | – | – | CCCCCCCCCCCCCCCCCNc1ccc(C(=O)CC(=O)Cc2cc(C(=O)O)ccc2Oc2cc(C(=O)O)cc(C(=O)O)c2)cc1
> 20 µM | – | – | – | COc1ccc(C2N[C@H](C(=O)O)CS2)cc1COc1c(C)cc(Cl)cc1C(C)C (some centres not stated)
– | – | – | inhibition [4]: < 10% | CCCCCCCCCCCCCC1N[C@H](C(=O)O)CS1 (some centres not stated)
3.59 µM | – | – | – | CCCCCCCCCCCCCCCCCC(=O)Nc1ccc(C(=O)CC(=O)Cc2cc(C(=O)O)ccc2Oc2cc(C(=O)O)cc(C(=O)O)c2)cc1
11.4 µM | -4.6% | 12.7% | – | CCCCCCCCOc1ccc(/C(=N/NS(=O)(=O)c2cc(C(=O)O)cc(C(=O)O)c2)c2ccccc2)cc1OC
2.96 µM | 40.9% | – | IC50 [5]: 6.64 µM | CCCCCCCCCCCCCCCCOc1ccc(/C(=N/NS(=O)(=O)c2cc(C(=O)O)cc(C(=O)O)c2)c2ccccc2)cc1OC
